# Measured values from different studies.
# Each line is one published result; the experiments were not run side by side.
Structure (SMILES),tested on,test,system,setting,endpoint,result
O=C(Nc1ccc(Cl)cc1)C1CCCN(C(=O)c2cc(C(F)(F)F)cc(C(F)(F)F)c2)C1 (racemic),OCI-Ly1,"cell growth or viability, ATP luminescence",,"0.5 µM, 5 days",viability,137%
Cc1n[nH]c2ccc3nc(-c4ccc(C(=O)NCCN(C)C)cc4)c4c(c3c12)CCC(C)(C)C4,K562,"cell growth or viability, resazurin",,72 h,GI50,6.4 µM
Cc1ccc2[nH]nc(-c3nnc(Nc4ccc(F)cc4)s3)c2c1,Staphylococcus epidermidis,microbial growth,ATCC12228,,MIC,123 mg/L
CN[C@H](CC(C)C)C(=O)N[C@H]1C(=O)N[C@@H](CC(N)=O)C(=O)N[C@H]2C(=O)N[C@H]3C(=O)N[C@H](C(=O)N[C@H](C(=O)O)c4cc(O)cc(O)c4-c4cc3ccc4O)[C@H](O)c3ccc(c(Cl)c3)Oc3cc2cc(c3O[C@@H]2O[C@H](CO)[C@@H](O)[C@H](O)[C@H]2O[C@H]2C[C@](C)(N)[C@H](O)[C@H](C)O2)Oc2ccc(cc2Cl)[C@H]1O,Staphylococcus epidermidis,microbial growth,,clinical isolate,MIC50,0.5 mg/L
CN(C)CCNC(=O)c1ccc(-c2nc3ccc4[nH]ncc4c3c3c2CCCC3)s1,K562,"cell growth or viability, resazurin",,72 h,GI50,0.805 µM
CC[C@H]1OC(=O)[C@H](C)[C@@H](O[C@H]2C[C@@](C)(OC)[C@@H](O)[C@H](C)O2)[C@H](C)[C@@H](O[C@@H]2O[C@H](C)C[C@H](N(C)C)[C@H]2O)[C@](C)(O)C[C@@H](C)/C(=N\OCOCCOC)[C@H](C)[C@@H](O)[C@]1(C)O,Staphylococcus epidermidis,microbial growth,,clinical isolate,MIC50,32 mg/L
O=C(NCCN1CCCC1)c1ccc(-c2nc3ccc4[nH]ncc4c3c3c2CCCC3)cc1,K562,"cell growth or viability, resazurin",,72 h,GI50,2.7 µM
C=C[C@]1(C)C[C@@H](OC(=O)CS[C@@H]2C[C@H]3CC[C@@H](C2)N3C)[C@]2(C)[C@H](C)CC[C@]3(CCC(=O)[C@H]32)[C@@H](C)[C@@H]1O,Staphylococcus epidermidis,microbial growth,,clinical isolate,MIC50,0.0312 mg/L
O=C(NO)c1ccc(CC(=O)N(CCO)c2ccccc2)cc1,OCI-Ly1,"cell growth or viability, ATP luminescence",,"0.5 µM, 5 days",viability,93.8%
CCCCCCCCCCCCCCCCCCOc1cccc(CC(=O)OCC[N+]2(C)CCOCC2)c1,HOP-92,"cell growth or viability, SRB",,10 µM,inhibition,13.9%
COc1c(N2C[C@@H]3CCCN[C@@H]3C2)c(F)cc2c(=O)c(C(=O)O)cn(C3CC3)c12,Staphylococcus epidermidis,"microbial growth, broth dilution",,clinical isolate,MIC90,2 mg/L
O=C(CCCCCCC(=O)Nc1ccccc1)NO,OCI-Ly1,"cell growth or viability, ATP luminescence",,"1 µM, 5 days",viability,50.5%
CCCCCCCCCCCCCCCCCCOc1ccccc1CC(=O)OCCC[N+](C)(C)C,HOP-62,"cell growth or viability, SRB",,10 µM,inhibition,32.9%
Cc1ccc2[nH]nc(-c3nnc(Nc4ccc(Cl)c(Br)c4)s3)c2c1,Staphylococcus epidermidis,microbial growth,ATCC12228,,MIC,235 mg/L
CN(C)CCNC(=O)c1ccc(-c2nc3ccc4[nH]ncc4c3c3c2CCCCC3)cc1,K562,"cell growth or viability, resazurin",,72 h,GI50,1.5 µM
CCCCCCCCCCCCCCCCCCOc1cccc(CC(=O)OCC[N+](C)(C)C)c1,HOP-92,"cell growth or viability, SRB",,10 µM,inhibition,12.2%
Cc1n[nH]c2ccc3nc(-c4ccc(C(=O)NCCN(C)C)nc4)c4c(c3c12)CCCCC4,K562,"cell growth or viability, resazurin",,72 h,GI50,8.5 µM
Cc1c2c(nn1C)CSCc1cc(n(C)n1)CSc1cc(c3ccccc3c1)OCCCc1c(C(=O)O)n(C)c3c-2c(Cl)ccc13,Staphylococcus epidermidis,"microbial growth, broth dilution",,clinical isolate,MIC90,12.5 µM
CCCCCCCCCCCCCCCCCCOc1ccc(CC(=O)OCC[N+](CC)(CC)CC)cc1,HOP-92,"cell growth or viability, SRB",,10 µM,inhibition,13.3%
CC(=O)NC[C@H]1CN(c2ccc(N3CCOCC3)c(F)c2)C(=O)O1,Staphylococcus epidermidis,microbial growth,MRSE,clinical isolate,MIC90,2 mg/L
CCCCCCCCCCCCCCCCCCOc1cccc(CC(=O)OCC[N+](CC)(CC)CC)c1,HOP-92,"cell growth or viability, SRB",,10 µM,inhibition,47.7%
O=C(CCCCCCSc1ccc2ccccc2c1)NO,OCI-Ly1,"cell growth or viability, ATP luminescence",,"1 µM, 5 days",viability,154%
Cc1ccc2[nH]nc(-c3nnc(Nc4ccc(Cl)cc4)s3)c2c1,Staphylococcus epidermidis,microbial growth,ATCC12228,,MIC,133 mg/L
CC1(C)S[C@@H]2[C@H](NC(=O)[C@H](N)c3ccccc3)C(=O)N2[C@H]1C(=O)O,Staphylococcus epidermidis,microbial growth,,clinical isolate,MIC50,8 mg/L
O=C(/C=C/c1cccc(C(=O)NO)c1)NO,OCI-Ly1,"cell growth or viability, ATP luminescence",,"0.5 µM, 5 days",viability,108%
CN(C)CCN(C)C(=O)c1ccc(-c2nc3ccc4[nH]ncc4c3c3c2CCCCC3)cn1,K562,"cell growth or viability, resazurin",,72 h,GI50,9.2 µM
Cc1ccc2[nH]nc(-c3nnc(Nc4ccc([N+](=O)[O-])cc4)s3)c2c1,Staphylococcus epidermidis,microbial growth,ATCC12228,,MIC,135 mg/L
O=C(Nc1nccs1)c1ccc(-c2nc3ccc4[nH]ncc4c3c3c2CCCC3)cc1,K562,"cell growth or viability, resazurin",,72 h,GI50,> 10 µM
O=C(Nc1cccc(Br)c1)c1cccc(S(=O)(=O)N2CCCCCC2)c1,OCI-Ly1,"cell growth or viability, ATP luminescence",,"0.5 µM, 5 days",viability,157%
CCCCCCCCCCCCCCCCCCOc1ccc(CC(=O)OCC[N+]2(C)CCCCC2)cc1,HOP-92,"cell growth or viability, SRB",,10 µM,inhibition,2.18%
CC(=O)OC[C@H]1O[C@@H](n2cnc(N)nc2=O)[C@H](OC(C)=O)[C@@H]1OC(C)=O,OCI-Ly1,"cell growth or viability, ATP luminescence",,"1 µM, 5 days",viability,153%
CCCCCCCCCCCCCCCCCCOc1ccccc1CC(=O)OCC[N+]1(C)CCCCC1,HOP-62,"cell growth or viability, SRB",,10 µM,inhibition,30%
Cc1ccc2[nH]nc(-c3nnc(Nc4ccc(C(F)(F)F)cc4)s3)c2c1,Staphylococcus epidermidis,microbial growth,ATCC12228,,MIC,123 mg/L
CCCCCCCCCCCCCCCCCCOCC(COP(=O)([O-])OCC[N+](C)(C)C)OC (centres unmarked),HOP-92,"cell growth or viability, SRB",,10 µM,inhibition,40.1%
CN(C)CCNC(=O)c1ccc(-c2nc3ccc4[nH]ncc4c3c3c2CCCC3)c(F)c1,K562,"cell growth or viability, resazurin",,72 h,GI50,1.1 µM
